Measurements from PMC6933791 (ACS Omega, 2019).

Legend:
[1] = tested on: Na+/K+-ATPase α1,2,3 subunit of the porcine cortex; assay: Na+/K+-ATPase inhibition assay; type: biochemical; conditions: 0.1 μM compound, 30 min co-incubation, positive control = 100% activity
Method in brief: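 Porcine cortex Na+/K+-ATPase (α1,2,3; 0.05 U/mL) was preincubated 30 min with test compound (0.1 μM) in 40 mM Tris–HCl pH 7.5, 80 mM NaCl, 1 mM EDTA and 8 mM MgAc2. ATP (4 mM) was then added and the reaction stopped after 30 min. Released Pi was read by malachite green at 600 nm after subtracting the no-enzyme control. Uninhibited enzyme defined 100% activity. Run in triplicate.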

A549 cells [2] = assay: Cell binding of radiolabeled compound; parameters: species or system human
Method in brief: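 A549 and MRC-5 cells were grown in DMEM with 10% FBS and 1% penicillin/streptomycin (37 °C, 5% CO2), trypsinised, resuspended in PBS pH 7.4 and trypan-blue counted. Labelled test compound (0.1 μM), 99mTc-chelator alone (1.3 μM), or test compound plus 10-fold excess unlabelled cardenolide was shaken with 250 000 viable cells/tube (140 rpm, 120 min, 37 °C). Pellets were counted. Three biological × three technical replicates.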

[3] = Biodistribution in healthy mice; type: in vivo, BALB/c mice; conditions: i.v.
A549 cells [4] = assay: MTT cell viability assay, A549; type: cell-based; conditions: read-out: IC50 A549 cell line, 48 h, human non-small-cell lung cancer A549
Method in brief: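 A549 cells (1 × 10^4/well), cultured in DMEM with 10% FBS and antibiotics, were exposed to a range of concentrations of the […] test compound for 48 h. MTT was added (1 mg/mL final) for 4 h at 37 °C, formazan was dissolved in DMSO, and absorbance was read at 570 nm. Cells given 0.5% DMSO defined 100% viability. IC50 came from dose–response curves.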

[5] = Radiochemical stability in saline; type: physicochemical; conditions: NaCl 0.9% (w/v), room temperature (23 °C), up to 24 h
Method in brief: (§1)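 The 99mTc-labelled test compound was incubated in 0.9% NaCl at 23 °C or in plasma at 37 °C with agitation. Samples were taken at 1, 2, 4, 8 and 24 h. Radiochemical purity was measured by TLC in acetone (free pertechnetate) and glacial acetic acid/water 15:85 (99mTcO2), with strips counted by scintillation. There were 6 samples per time point, each assessed in duplicate.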

MRC-5 cells = assay: MTT cell viability assay, MRC-5; type: cell-based; conditions: read-out: IC50 non-tumor MRC-5 cell line, 48 h, human fetal lung fibroblast MRC-5
[6] = Radiochemical stability in plasma; type: in vitro ADME; conditions: 37 °C, under agitation, up to 24 h
Method in brief: as §1

[7] = Blood clearance in healthy mice; type: in vivo; conditions: healthy BALB/c mice, i.v. tail vein
Method in brief: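 Female BALB/c mice (20 g, 8 weeks old; n = 6 per time point) received 100 μL (3.7 MBq) of diluted 99mTc-labelled test compound (final volume 1800 μL) by tail vein. Blood was sampled at 5, 15, 30, 60, 120 and 240 min, weighed and counted for radioactivity. Percent injected dose per mL blood (%ID/mL) was plotted against time.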

For C[C@]12CC[C@H](O)C[C@H]1CC[C@@H]1[C@@H]2CC[C@]2(C)[C@@H](C3=CC(=O)OC3)CC[C@]12O [DIG, digitoxigenin], which “Na+/K+-ATPase enzymatic activity remaining” value [1] is on record?
The value was “less than 50%”.

With O=C(O)CN(CCN(CC(=O)O)CC(=O)O)CCN(CC(=O)O)CC(=O)O [DTPA, diethylenetriaminepentaacetic acid] as the compound, how does the “Na+/K+-ATPase enzymatic activity remaining” value [1] read?
The value was “no influence”.

With O=C([O-])CN(CCN(CC(=O)[O-])CC(=O)[O-])CCN(CC(=O)[O-])CC(=O)[O-].[99Tc+4] [^99mTc-DTPA, reference compound] as the compound, how does the “Affinity to A549 cancer cells” value (A549 cells [2]; 1.3 μM, 2 h incubation, 37 °C) read?
The value was “low affinity”.

For ^99mTc-DTPA–digitoxigenin, which “Biodistribution, blood” value ([3]; 30 min) is on record?
Its value is 0.51 %ID/g.

And the “Biodistribution, heart” value ([3]; 30 min)?
Its value is 0.31 %ID/g.

What about the “Biodistribution, intestine” value ([3]; 30 min) of the same compound?
Its value is 24.97 %ID/g.

What about the “Biodistribution, kidney” value ([3]; 30 min) of the same compound?
The value was 1.64 %ID/g.

What about the “Biodistribution, liver” value ([3]; 30 min) of the same compound?
The value was 4.74 %ID/g.

What about the “Biodistribution, lungs” value ([3]; 30 min) of the same compound?
Its value is 1.46 %ID/g.

What about the “Biodistribution, muscle” value ([3]; 30 min) of the same compound?
The value was 0.50 %ID/g.

And the “Biodistribution, spleen” value ([3]; 30 min)?
The value was 0.90 %ID/g.

What about the “Biodistribution, thyroid” value ([3]; 30 min) of the same compound?
Its value is 0.59 %ID/g.

And the “Biodistribution, blood” value ([3]; 2 h)?
The value was 0.43 %ID/g.

What about the “Biodistribution, heart” value ([3]; 2 h) of the same compound?
The value was 0.32 %ID/g.

And the “Biodistribution, intestine” value ([3]; 2 h)?
Its value is 27.06 %ID/g.

And the “Biodistribution, kidney” value ([3]; 2 h)?
The value was 1.48 %ID/g.

And the “Biodistribution, liver” value ([3]; 2 h)?
Its value is 2.34 %ID/g.

And the “Biodistribution, lungs” value ([3]; 2 h)?
The value was 0.6 %ID/g.

And the “Biodistribution, muscle” value ([3]; 2 h)?
Its value is 0.26 %ID/g.

What about the “Biodistribution, spleen” value ([3]; 2 h) of the same compound?
The value was 0.85 %ID/g.

What about the “Biodistribution, thyroid” value ([3]; 2 h) of the same compound?
The value was 0.59 %ID/g.

And the IC50 (A549 cells [4])?
The IC50 was 120 nM.

What about the “Radiochemical stability in saline” value [5] of the same compound?
The value was “remained stable”.

And the IC50 (MRC-5 cells)?
Its IC50 is 780 nM.

And the “Radiochemical stability in plasma” value [6]?
The value was “remained stable”.

And the “Binding to A549 cells when co-incubated with free digitoxigenin” value (A549 cells [2]; 0.1 μM, 10-fold excess of free digitoxigenin, 2 h)?
The value was “reduced to the rate of non-tumor MRC-5 cells”.

And the “Binding to A549 cells compared with non-tumor MRC-5 cells” value (A549 cells [2]; 0.1 μM, 2 h incubation, 37 °C)?
The value was “significantly higher binding”.

And the Blood half-life [7]?
The Blood half-life was 11.7 min.

What about the “Na+/K+-ATPase enzymatic activity remaining” value [1] of the same compound?
The value was “less than 50%”.
